Screening results: PubChem BioAssay, several laboratories
Hits are enriched below; roughly 1% of the tested compounds scored in any of these assays.
UPR CHOP act = activators of apoptotic CHOP UPR arm, primary screen, cell-based, CHO-CHOP luciferase reporter, luminescence, uHTS | UPR activation; percent of tunicamycin response over DMSO baseline | activation, % at 10 µM | 330,000 compounds, 0.34% hits | AID 449763, 2010;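 active = at 10 µM dose, activation of 40% or more, normalized to positive control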;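 also: 100% = tunicamycin at 10 µg/mL and 0% = DMSO alone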
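System: CHO CHOP reporter cells. Amount: 500 cells per well. Buffer or medium: F12 medium, 10% FBS. Compound dosing: one dose, 10 µM in 0.5% DMSO. Incubation: 6 h compound exposure at 37 °C after overnight seeding. Technique: Steady-Glo luciferase luminescence. Benchmarks: tunicamycin and DMSO controls.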
T cell modulator = modulators of CD8 T cell-vesicle binding, primary screen, mouse 2C CD8+ T cells, flow cytometry | 2C CD8+ T cell-vesicle binding; stronger effect = lower value | response (vesicle binding), % at 7 µM | 330,000 compounds, 0.068% hits;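 active = response, share of CD8 T cells binding vesicles, and their 90th percentile fluorescence all below set limits, cut at about 80% in these data, passing the limit was not always enough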;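 also: values below 100% mean blocked vesicle binding to the CD8+ T cells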
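material = purified 2C TCR transgenic mouse naive CD8+ T cells | controls = Unloaded micro-vesicles (low), QL9 vesicles with 0.7% DMSO (high) | detection = cytometric PE anti-B7-1 and Alexa647 anti-CD8 signals after 1% paraformaldehyde fixation | incubation = binding step 1.5 h, 37 °C, antibody labelling 20 min, ice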
Beta2AR agonist = beta2AR agonists driving receptor internalization, primary screen, cell-based, FAP fluorogen, flow cytometry | AID 504454, 2011 | response, % (test concentration not listed) | 340,000 compounds, 0.43% hits | Am2.2-beta2AR cells | Beta-2 adrenergic receptor (Homo sapiens), P07550;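 active = response above a set limit, near 3 SD of response in nonfluorescent compounds, cut at about 42% in these data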
Target sequence (P07550 whole entry, looked up): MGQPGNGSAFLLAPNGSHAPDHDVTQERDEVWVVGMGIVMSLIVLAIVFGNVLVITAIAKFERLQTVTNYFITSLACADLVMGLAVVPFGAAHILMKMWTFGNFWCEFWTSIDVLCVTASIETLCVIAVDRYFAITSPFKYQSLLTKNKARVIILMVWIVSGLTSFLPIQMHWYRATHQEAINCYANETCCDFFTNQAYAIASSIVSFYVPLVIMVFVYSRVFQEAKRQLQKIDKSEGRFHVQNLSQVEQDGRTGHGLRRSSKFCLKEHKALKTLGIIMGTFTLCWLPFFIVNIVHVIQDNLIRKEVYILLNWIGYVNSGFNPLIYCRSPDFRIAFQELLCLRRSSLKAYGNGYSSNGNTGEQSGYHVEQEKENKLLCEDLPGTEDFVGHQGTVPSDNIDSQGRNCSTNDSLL
XBP1 UPR activ = activators of adaptive XBP1 UPR arm, primary screen, cell-based, CHO-XBP1 luciferase reporter, luminescence, uHTS | IRE1-XBP1 UPR activation; percent of tunicamycin response, DMSO as zero | activation, % at 20 µM | 330,000 compounds, 0.33% hits | AID 463104, 2010;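 active = versus positive control, 20 µM dose yields 30% or more activation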;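 also: 100% = tunicamycin at 10 µg/mL and 0% = DMSO only wells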
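Test system: CHO-XBP1 luciferase reporter cells | Buffer or medium: Serum-containing F12 medium, 10% FBS | Schedule: 6 h compound exposure at 37 °C, 5% CO2 | Detection: Steady-Glo luciferase glow luminescence, 10 min after reagent addition | Read-out basis: Activation, % of tunicamycin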
XBP1 UPR conf = IRE1-XBP1 UPR arm activators, confirmation, cell-based, CHO-XBP1 luciferase reporter, luminescence, single concentration. AID 485299, 2010. activation, % at 20 µM. shares compounds with XBP1 UPR activ. 1,000 compounds, 63% hits;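 active = reporter signal at least 30% of the positive control's activation in two or more of four replicate wells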;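 also: plate controls were DMSO negative control for no effect and tunicamycin 10 µg/mL positive control for full effect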
The depositor's hits bear a star; i = inactive; nt = no result shown.

SMILES	UPR CHOP act	T cell modulator	Beta2AR agonist	XBP1 UPR activ	XBP1 UPR conf
O=C(CSc1n[nH]c(-c2ccco2)n1)Nc1ccccc1Cl	2	202	11	-3	nt
Cc1ccc(-n2c(SCC(=O)N/N=C/c3c(C)nn(-c4ccccc4)c3C)nc3ccccc3c2=O)cc1	4	252	-4	2	nt
CC(C)CC(=O)/C(=C/c1ccc(N(C)C)cc1)n1cncn1	0	185	-5	-1	nt
Cc1ccc(Cn2c(SCC(=O)NCc3ccco3)nc3ccsc3c2=O)cc1	5	261	3	-1	nt
COC(=O)c1ccccc1NC(=O)c1cc(-c2cccs2)on1	20	152	0	32*	4
CCOC(=O)C1=C(C)n2c(s/c(=C/c3cccc([N+](=O)[O-])c3)c2=O)=NC1c1ccc(O)c(OC)c1 (stereo unspecified)	38	607	-10	45*	86*
Cc1cc(N2O[C@]34C=C[C@]25C[C@@H](O)CC[C@]5(C)C3CC[C@]2(C)[C@@H]([C@H](C)/C=C/[C@H](C)C(C)C)CC[C@H]24)no1 (stereo partly specified)	3	nt	-4	41*	-1
CCOC(=O)c1ccc(N2C(=O)CC(N3CCC(Nc4ccc(F)cc4)CC3)C2=O)cc1 (stereo unspecified)	0	232	1	-1	nt
CCOC(=O)c1nc2sc3c(c2c(=O)[nH]1)CCCC3	1	267	20	-2	nt
CCNc1nc(NCC)n2c(SC(C(=O)Nc3cc(Cl)cc(Cl)c3)c3ccccc3)nnc2n1 (stereo unspecified)	15	439	5	90*	25
COc1ccc(C(=O)N/C(=C/c2cccs2)c2nc3ccccc3[nH]2)cc1OC	0	243	-3	-2	nt
COc1ccc(-c2cc(C(=O)Nc3c(C)nn(Cc4ccc(Cl)cc4)c3C)no2)cc1	6	182	0	49*	6
Cc1cccc(/N=C/c2sc3ccccc3c2O)n1	1	200	10	2	nt
Clc1ccccc1-c1ccc(/C=N/Nc2nncc(-c3ccccc3)n2)o1	-1	624	19	41*	28
COc1ccc(C(=O)c2ccc(-c3ccc(OC)cc3)nc2)cc1	-1	nt	6	2	nt
c1ccc(-c2cc(-c3nnc4n3N=C(c3ccc5ccccc5c3)CS4)[nH]n2)cc1	31	237	1	32*	4
COc1ccc(-n2c(C)cc(C(=O)CN3C(=O)c4ccccc4C3=O)c2C)cc1	3	427	15	-2	nt
CC(CC(=O)N(CCC1=CCCCC1)c1c(N)n(Cc2ccccc2)c(=O)[nH]c1=O)c1ccccc1 (stereo unspecified)	6	318	3	40*	16
COc1ccc(OC)c(C2C(C(C)=O)=C(O)C(=O)N2c2ccc(O)cc2)c1 (stereo unspecified)	-3	453	-3	1	nt
CC1CCCN(c2ccc(C(=O)NCc3cccs3)cn2)C1 (stereo unspecified)	5	205	-4	38*	32*
C=CCOc1ccc(-c2nc3c(c(=O)[nH]c(=O)n3CCCC)n2C)cc1Br	4	121	-23	39*	26
CC(=O)c1cccc(Nc2nc(-c3cccc([N+](=O)[O-])c3)cs2)c1	5	546	10	43*	32*
CCNC(=O)c1c(NC(=O)c2cc(-c3cc(C)ccc3O)n[nH]2)sc2c1CCCC2	8	170	16	42*	75*
CC1=CC(C)(C)n2c(O)c(N=NC(N)=S)c3cc(C)cc1c32	22	0	-8	31*	3
CCCCN1C(=O)C(=O)c2cc(Cl)ccc21	7	216	4	42*	38*
SMILES	UPR CHOP act	T cell modulator	Beta2AR agonist	XBP1 UPR activ	XBP1 UPR conf
COC(=O)c1ccc(NC(=O)c2cc(-c3ccncc3)nc3ccccc23)cc1	0	342	5	-3	nt
Cc1ccc(CN2C(=O)C(=O)c3cc(C)ccc32)cc1	4	407	17	35*	29*
CC(=O)c1ccc(N2CCN(C(=O)C3CCN(C(=O)Nc4ccccc4)CC3)CC2)cc1	1	232	3	-4	nt
Cc1cc(F)ccc1S(=O)(=O)N1CCCOC1CNC(=O)C(=O)NCCc1ccccc1 (stereo unspecified)	-1	305	3	-3	nt
CNC(=O)C(=O)NCC1OCCN1S(=O)(=O)c1ccc2c(c1)OCCO2 (stereo unspecified)	1	220	-10	-3	nt
Cc1ccc2nc(N(CCCN(C)C)C(=O)c3ccc(S(=O)(=O)N4CCc5ccccc5C4)cc3)sc2c1	36	439	18	93*	49*
CCC(C(=O)Nc1ccc2c(c1)OCCO2)n1c(=O)[nH]c2ccccc2c1=O (stereo unspecified)	-3	198	4	-10	nt
CN(C)CCCN(C(=O)c1ccc(S(=O)(=O)N2CCc3ccccc3C2)cc1)c1nc2ccc(F)cc2s1	24	446	49*	31*	71*
CCC(C)NC(=O)Cn1c(=O)n(-c2ccccc2)c(=O)c2ccc(C(=O)NCc3ccco3)cc21 (stereo unspecified)	1	449	0	-2	nt
CCN(CC)C(=O)Cn1cc(S(=O)(=O)CC(=O)N2CC(C)OC(C)C2)c2ccccc21 (stereo unspecified)	0	506	0	-1	nt
COc1ccc(OC)c(-c2nnc3n2N=C(c2ccc(OC)c(OC)c2)CS3)c1	0	207	12	37*	42*
Cc1oncc1C(=O)N1CCCC(CO)(Cc2ccc(F)cc2F)C1 (stereo unspecified)	0	287	0	-1	nt
Cc1cc(C(=O)Nc2ccncc2)ccc1[N+](=O)[O-]	4	242	13	-2	nt
COc1cc(NC(=O)c2ccco2)c(C(=O)OCC(=O)c2c[nH]c3ccccc23)cc1OC	0	140	-2	131*	152*
COC(=O)c1c(NC(=O)c2nc3ccccc3s2)sc2c1CC(C)(C)NC2(C)C	26	836	-5	41*	48*
Cc1ccc(C)c2c1c1ccccc1n2C	-2	656	1	-3	nt
Cc1ccc(S(=O)(=O)NCCC(=O)NCC(c2cccs2)N(C)C)cc1C (stereo unspecified)	0	284	-5	1	nt
